Experimental data taken from publication PMC3904496 (Cancer chemotherapy and pharmacology, 2012).
Where two headings read alike, the source gives them in different places. Values belong to the compound of their own block, whether it stands above or below them.

What was measured:
[1] = Steady-state plasma pharmacokinetics, phase I trial; assay type: in vivo, human; conditions: for Mean peak plasma level: steady state; for AUC: po
In short: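 Liposarcoma patients took oral test compound twice daily with food. On day 8 of cycle 1, EDTA blood was drawn predose and 0.5–8 h post-dose, iced, spun within 1 h and stored as plasma at ≤ –20 °C. Parent and active metabolite were extracted by protein precipitation/organic extraction (reserpine internal standard) and quantified by LC–MS/MS in positive-ion MRM. Non-compartmental Cmax/Tmax; linear/log trapezoidal AUC.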

[2] = test system: liposarcoma; conditions: cited from earlier work
[3] = test system: HIV; conditions: cited from earlier work
[4] = test system: liposarcoma; assay: Tumor response by RECIST in subjects with liposarcoma; assay type: in vivo, human
[5] = test system: liposarcoma; conditions: cited from earlier work; remark: listed apart in the source
[6] = test system: SREBP-1; conditions: in the absence of increased gene expression; cited from earlier work
[7] = test system: liposarcoma xenograft; conditions: murine liposarcoma xenograft; cited from earlier work
[8] = RECIST, 20 subjects, all dose levels

time to peak plasma concentration ([1]; 3,000 mg nelfinavir twice daily): 4 to 6 h | time to peak plasma concentration ([1]; 4,250 mg nelfinavir twice daily): 2 h
Structure (SMILES): Cc1c(O)cccc1C(=O)N[C@@H](CSc1ccccc1)[C@H](O)CN1C[C@H]2CCCC[C@H]2C[C@H]1C(=O)NC(C)(C)CO [M8]
anticancer activity relative to parent molecule [2]: comparable to its parent molecule | activity in suppressing HIV replication relative to parent drug [3]: as pharmacologically active as the parent drug

Structure (SMILES): Cc1c(O)cccc1C(=O)N[C@@H](CSc1ccccc1)[C@H](O)CN1C[C@H]2CCCC[C@H]2C[C@H]1C(=O)NC(C)(C)C [nelfinavir]
Mean peak plasma level ([1]; Level 4, 3,000 mg twice daily oral, six subjects): 7.3 mg/L | Mean peak plasma level ([1]; Level 5, 4,250 mg twice daily oral, three subjects): 6.3 mg/L | Tmax ([1]; human, plasma, oral, 4250 mg twice daily): 2 h | AUC ([1]; human, plasma, 3000 mg twice daily): 60900 ng·h/mL | AUC ([1]; human, plasma, 4250 mg twice daily): 37700 ng·h/mL | subjects with CT partial response (PR) [4, 8]: 1 | subjects with progressive disease at initial evaluation [4, 8]: 13 | subjects with reduction in tumor size, but less than a PR [4, 8]: 1 | clinical benefit (complete response, PR, plus SD) ([4]; of 20 subjects): 30% | subjects with clinical benefit (complete response, PR, plus SD) ([4]; of 20 subjects): 6 | Acute toxicity count: Blood/bone marrow, Hemoglobin (Course 1, Grade 1): 3 | Acute toxicity count: Blood/bone marrow, Leukocytes (total WBC) (Course 1, Grade 1): 2 | Acute toxicity count: Blood/bone marrow, Other (Course 1, Grade 1): 1 | Acute toxicity count: Blood/bone marrow, Platelets (Course 1, Grade 1): 1 | Acute toxicity count: Cardiac arrhythmia ventricular arrhythmia (Course 1, Grade 1): 1 | Acute toxicity count: Laboratory, Bicarbonate, serum-low (Course 1, Grade 1): 1 | Acute toxicity count: Laboratory, Cholesterol, serum-high (Course 1, Grade 1): 2 | Acute toxicity count: Laboratory, Glucose, serum-high (Course 1, Grade 1): 1 | Acute toxicity count: Laboratory, Potassium, serum-low (Course 1, Grade 1): 2 | Acute toxicity count: Laboratory, Triglyceride, serum-high (Course 1, Grade 1): 2 | Acute toxicity count: Blood/bone marrow, Hemoglobin (Course 1, Grade 2): 1 | Acute toxicity count: Blood/bone marrow, Lymphopenia (Course 1, Grade 2): 1 | Acute toxicity count: Laboratory, Glucose, serum-high (Course 1, Grade 2): 1 | Acute toxicity count: Laboratory, Lipase (Course 1, Grade 3): 1 | Acute toxicity count: Blood/bone marrow, Hemoglobin (Subsequent courses, Grade 1): 2 | Acute toxicity count: Blood/bone marrow, Lymphopenia (Subsequent courses, Grade 1): 1 | Acute toxicity count: Blood/bone marrow, Platelets (Subsequent courses, Grade 1): 1 | Acute toxicity count: Blood/bone marrow, Hemoglobin (Subsequent courses, Grade 2): 2 | Acute toxicity count: Blood/bone marrow, Neutrophils (Subsequent courses, Grade 2): 1 | Acute toxicity count: Blood/bone marrow, Leukocytes (total WBC) (human, in vivo): 1 | Acute toxicity count: Constitutional, Fatigue (human, in vivo): 1 | Acute toxicity count: Constitutional, Weight loss (human, in vivo): 1 | Acute toxicity count: Dermatology/skin, Other (human, in vivo): 1 | Acute toxicity count: Dermatology/skin, Rash/desquamation (human, in vivo): 1 | Acute toxicity count: Gastrointestinal, Anorexia (human, in vivo): 1 | Acute toxicity count: Gastrointestinal, Diarrhea (human, in vivo): 7 | Acute toxicity count: Gastrointestinal, Nausea (human, in vivo): 1 | Acute toxicity count: Gastrointestinal, Vomiting (human, in vivo): 1 | Acute toxicity count: Laboratory, ALT, SGPT (human, in vivo): 1 | Acute toxicity count: Laboratory, AST, SGOT (human, in vivo): 1 | Acute toxicity count: Laboratory, Alkaline phosphatase (human, in vivo): 2 | Acute toxicity count: Laboratory, Glucose, serum-high (human, in vivo): 3 | Acute toxicity count: Laboratory, Potassium, serum-low (human, in vivo): 1 | Acute toxicity count: Laboratory, Triglyceride, serum-high (human, in vivo): 2 | Acute toxicity count: Neurology dizziness (human, in vivo): 1 | Acute toxicity count: Pain (human, in vivo): 2 | Acute toxicity count: Pulmonary dyspnea (human, in vivo): 1 | Acute toxicity count: Pulmonary, Hypoxia (human, in vivo): 1 | Acute toxicity count: Pulmonary, Other (human, in vivo): 1 | Acute toxicity count: Constitutional, Fatigue (human, in vivo, 28 days): 1 | Acute toxicity count: Dermatology/skin, Other (human, in vivo, 28 days): 1 | Acute toxicity count: Dermatology/skin, Rash/desquamation (human, in vivo, 28 days): 1 | Acute toxicity count: Gastrointestinal, Diarrhea (human, in vivo, 28 days): 2 | Acute toxicity count: Gastrointestinal, Nausea (human, in vivo, 28 days): 2 | Acute toxicity count: Gastrointestinal, Vomiting (human, in vivo, 28 days): 1 | Acute toxicity count: Hemorrhage/bleeding (human, in vivo, 28 days): 1 | Acute toxicity count: Hepatobiliary/pancreatitis (human, in vivo, 28 days): 1 | Acute toxicity count: Laboratory, ALT, SGPT (human, in vivo, 28 days): 3 | Acute toxicity count: Laboratory, AST, SGOT (human, in vivo, 28 days): 3 | Acute toxicity count: Laboratory, Album, serum-low (human, in vivo, 28 days): 1 | Acute toxicity count: Lymphatics/limb edema (human, in vivo, 28 days): 1 | MTD (up to dose Level 5 (4,250 mg twice daily)): not reached | range where anticancer activity was demonstrated in vitro [2]: 5 to 10 µM | potency rank among HIV PIs in clonogenic assays [5]: most potent HIV PI identified | precursor SREBP-1 protein expression [6]: dose-dependent increase | effect on tumor growth [7]: inhibition of tumor growth
